The array DNA melting data of Ke et al. (doi:10.1101/2024.01.08.574731)

Experiments:
[1] = melting temperature; fluorescence melt of hairpins on a sequencing array, two-state fit, raised by 9.35 °C to match UV melts; details: sodium 0.088 M
Procedure, shortened: (§1)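 Bootstrapped two-state fits yielded melting temperature and folding enthalpy for library hairpins. Cy3 fluorescence, with annealed Cy3 and quencher oligos, was imaged on a sequenced MiSeq flow cell in 50 mM Na-HEPES pH 8.0, 25 mM NaCl in 2.5 °C steps up to 60 °C, and normalised to pre-quench Cy3 and to control constructs. Four replicates were combined by inverse variance, and fitted temperatures were raised by 9.35 °C to match UV melts.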

[2] = folding enthalpy; higher = less favourable; fluorescence melt of hairpins on a sequencing array, two-state fit; details: sodium 0.088 M
Procedure, shortened: as §1

AAAGTGAAAACTTT (((((....)))))
Tm [1]: 33 °C
folding enthalpy [2]: -11.1 kcal/mol

AAATCGAAAGATTT (((((....)))))
Tm [1]: 46.6 °C
folding enthalpy [2]: -13.6 kcal/mol

AACCTGAAAAGGTT (((((....)))))
Tm [1]: 45.5 °C
folding enthalpy [2]: -20 kcal/mol

AACGTGAAAACGTT (((((....)))))
Tm [1]: 48 °C
folding enthalpy [2]: -19.2 kcal/mol

AACTTGAAAAAGTT (((((....)))))
Tm [1]: 30.4 °C
folding enthalpy [2]: -14.2 kcal/mol

AAGACGAAAGTCTT (((((....)))))
Tm [1]: 52.7 °C
folding enthalpy [2]: -20.1 kcal/mol

AAGCGGAAACGCTT (((((....)))))
Tm [1]: 57.3 °C
folding enthalpy [2]: -17.5 kcal/mol

AAGGGGAAACCCTT (((((....)))))
Tm [1]: 46 °C
folding enthalpy [2]: -13.8 kcal/mol

AAGGTGAAAACCTT (((((....)))))
Tm [1]: 43.2 °C
folding enthalpy [2]: -17.5 kcal/mol

AAGTCGAAAGACTT (((((....)))))
Tm [1]: 52.6 °C
folding enthalpy [2]: -18.3 kcal/mol

AATACGAAAGTATT (((((....)))))
Tm [1]: 44.8 °C
folding enthalpy [2]: -15.3 kcal/mol

AATGTGAAAACATT (((((....)))))
Tm [1]: 37.8 °C
folding enthalpy [2]: -15 kcal/mol

ACAACGAAAGTTGT (((((....)))))
Tm [1]: 53.6 °C
folding enthalpy [2]: -21.6 kcal/mol

ACAAGGAAACTTGT (((((....)))))
Tm [1]: 40.3 °C
folding enthalpy [2]: -12.6 kcal/mol

ACACGGAAACGTGT (((((....)))))
Tm [1]: 55.1 °C
folding enthalpy [2]: -24 kcal/mol

ACATAGAAATATGT (((((....)))))
Tm [1]: 24.6 °C
folding enthalpy [2]: -7.88 kcal/mol

ACCCAGAAATGGGT (((((....)))))
Tm [1]: 47.9 °C
folding enthalpy [2]: -18.3 kcal/mol

ACGATGAAAATCGT (((((....)))))
Tm [1]: 51 °C
folding enthalpy [2]: -19 kcal/mol

ACTTCGAAAGAAGT (((((....)))))
Tm [1]: 50.8 °C
folding enthalpy [2]: -20.8 kcal/mol

AGATCGAAAGATCT (((((....)))))
Tm [1]: 50.9 °C
folding enthalpy [2]: -23.2 kcal/mol

AGCTTGAAAAAGCT (((((....)))))
Tm [1]: 47.9 °C
folding enthalpy [2]: -17.4 kcal/mol

AGGTAGAAATACCT (((((....)))))
Tm [1]: 33.5 °C
folding enthalpy [2]: -14.5 kcal/mol

AGTACGAAAGTACT (((((....)))))
Tm [1]: 54.1 °C
folding enthalpy [2]: -21.4 kcal/mol

AGTCGGAAACGACT (((((....)))))
Tm [1]: 54.3 °C
folding enthalpy [2]: -20.1 kcal/mol

AGTTCGAAAGAACT (((((....)))))
Tm [1]: 55.4 °C
folding enthalpy [2]: -20.8 kcal/mol

ATACAGAAATGTAT (((((....)))))
Tm [1]: 25.3 °C
folding enthalpy [2]: -10.4 kcal/mol

ATCAGTGAAAAATCACTGAA ....................
Tm [1]: 31.9 °C
folding enthalpy [2]: -20.6 kcal/mol

ATCAGTGAGAAATCACTGAA ....................
Tm [1]: 46.2 °C
folding enthalpy [2]: -14.1 kcal/mol

ATCCAGAAATGGAT (((((....)))))
Tm [1]: 41.2 °C
folding enthalpy [2]: -14.3 kcal/mol

ATCCGGAAACGGAT (((((....)))))
Tm [1]: 52.8 °C
folding enthalpy [2]: -20.7 kcal/mol

ATTCCGAAAGGAAT (((((....)))))
Tm [1]: 52.4 °C
folding enthalpy [2]: -20.8 kcal/mol

CAAACAGAAATGGTTG (((.((....)).)))
Tm [1]: 29.4 °C
folding enthalpy [2]: -13 kcal/mol

CATCAGAAATGATG (((((....)))))
Tm [1]: 41.7 °C
folding enthalpy [2]: -18.6 kcal/mol

CATCTGAAAAGATG (((((....)))))
Tm [1]: 44.5 °C
folding enthalpy [2]: -25.1 kcal/mol

CATTTGAAAAAATG (((((....)))))
Tm [1]: 32.1 °C
folding enthalpy [2]: -11.1 kcal/mol

CCCCAGAAATGGGG (((((....)))))
Tm [1]: 52.2 °C
folding enthalpy [2]: -16 kcal/mol

CCGAAGAAATTCGG (((((....)))))
Tm [1]: 46.9 °C
folding enthalpy [2]: -19.2 kcal/mol

CCGGAGAAATCCGG (((((....)))))
Tm [1]: 56.5 °C
folding enthalpy [2]: -21.4 kcal/mol

CCGTGGAAACACGG (((((....)))))
Tm [1]: 59.1 °C
folding enthalpy [2]: -29.2 kcal/mol

CGAAAGAAATTTCG (((((....)))))
Tm [1]: 38.5 °C
folding enthalpy [2]: -13.6 kcal/mol

CGAACACGGAAACGTTCG (((..(((....))))))
Tm [1]: 42.7 °C
folding enthalpy [2]: -32.4 kcal/mol

CGAACCGGAAACGGCTCG (((.(((....))).)))
Tm [1]: 49.9 °C
folding enthalpy [2]: -35.5 kcal/mol

CGAACCGGAAACGGGTCG (((.(((....))).)))
Tm [1]: 58.3 °C
folding enthalpy [2]: -33.9 kcal/mol

CGAACGGAAACGTGCTCG ((((((....)))..)))
Tm [1]: 28.5 °C
folding enthalpy [2]: -15.1 kcal/mol

CGAACGGAAACGTGTCG ((((((....))).)))
Tm [1]: 38.5 °C
folding enthalpy [2]: -23.1 kcal/mol

CGAAGGAAACTTCG (((((....)))))
Tm [1]: 48.6 °C
folding enthalpy [2]: -21.5 kcal/mol

CGAAGGCGGAAACGCTCG (((..(((....))))))
Tm [1]: 37.5 °C
folding enthalpy [2]: -20.8 kcal/mol
